Bioassay records deposited in PubChem BioAssay by several laboratories.
An excerpt weighted towards active compounds, which were near 3.9% of everything screened.
CRFBP-R2 block = antagonists of CRF-binding protein/CRF-R2 receptor complex | HEK293 CRF-R2/CRF-BP, CRF-induced calcium fluorescence | 350,000 compounds, 0.59% hits | inhibition, % at 11.8 µM | AID 588475;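 active means inhibition of the ligand-induced calcium signal above about 50% at the single tested concentration, limit read from the data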
ANO1 block = mouse TMEM16A channel inhibition, primary screen; normalized B-score (activity score, 25-100; higher = stronger inhibition) at 10 µM; HEK293 TMEM16A/YFP iodide influx fluorescence, ionomycin; 310,000 compounds, 1.2% hits; Q8BHY3;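 active means ratio plate-corrected score three or more library SD toward inhibition, starting fluorescence score within five deviations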;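 further: score derived from kinetic fluorescence span divided by baseline fluorescence per well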
CRFR2-BP ag = CRF-BP/CRF-R2 complex agonism; HEK293 CRF-R2/CRF-BP, calcium dye fluorescence (FLIPR); percent of saturating CRF peptide response; activation, % at 13.2 µM; 350,000 compounds, 0.46% hits; AID 588473;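 active means activation of at least 50%, plus an integration ratio under a set limit after plate pattern correction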;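 further: plate controls were neutral control wells without compound for no effect and CRF at EC100 for full effect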
ANO1 activ = activators or potentiators of mouse TMEM16A chloride channel. AID 623877. 340,000 compounds, 0.3% hits. B-score at 10 µM. Q8BHY3. HEK293 TMEM16A/YFP-H148Q/I152L, iodide quench fluorescence; hits give low values;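 active means fluorescence-ratio B-score plate-corrected deviation score at least 3 library SD below zero, with starting fluorescence score within 5 deviations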;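 further: channel opened by trigger with iodide after compound preincubation; score built on the fluorescence ratio of max minus min over baseline; more negative score means more quench and so TMEM16A activation or potentiation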
TAAR1 antag = human TAAR1 antagonism | CHO RD-HGA16 TAAR1, Fluo-8 calcium fluorescence, antagonist | 360,000 compounds, 1.5% hits | AID 624466 | inhibition, % at 3 µM;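 active means inhibition above a per-plate cutoff, the mean inhibition of test compounds on that plate plus 3 SD, cut at about 49% in these data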;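 further: 0% = DMSO plus EC80 beta-PEA response and 100% = DMSO alone without agonist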
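test system = CHO RD-HGA16 cells bearing hTAAR1 | replication = singlicate | controls = DMSO-only wells and EC80 β-PEA-stimulated wells | reagent = EC80 β-phenethylamine stimulus | read-out basis = percent inhibition of PEA-evoked calcium signal, max/basal emission ratio | schedule = seeding 17-24 h prior, 75-min 37 °C, 30-min RT dye loading | signal = kinetic Fluo-8 calcium fluorescence measurement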
TAAR1 ag = human TAAR1 agonism | Q96RJ0 | activation, % at 3 µM | 360,000 compounds, 0.99% hits | CHO RD-HGA16 TAAR1, Fluo-8 calcium fluorescence; vehicle wells 0%, saturating PEA agonist 100% | AID 624467;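 active means activation above the mean activation of all test compounds in the run plus 3 SD, cut at about 38% in these data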
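Assay system: CHO-derived RD-HGA16 cells with stable Gα16 and human TAAR1; timing: 17-24 h seeding, 75 min 37 °C dye, 30 min RT; read-out: % activation from peak over basal fluorescence ratio, DMSO-to-PEA scaled; measured by: kinetic Fluo-8 calcium fluorescence; benchmarks: low control DMSO, high control PEA (EC100); doses: 3 µM single concentration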
Numbers without * were called inactive.

What do the screens show for `CCC(C)Sc1ccc(-c2nc3cnccn3c2NC2CCCCC2)cc1` (configuration not stated)?
CRFBP-R2 block: -17; ANO1 block: inactive; CRFR2-BP ag: 2; ANO1 activ: inactive; TAAR1 antag: 20; TAAR1 ag: 8

Results for COc1ccc(CCN(C)C2CCCN(C(=O)Cn3cnnn3)C2)cc1OC (configuration not stated) ?
CRFBP-R2 block: 4; ANO1 block: inactive; CRFR2-BP ag: 5; ANO1 activ: inactive; TAAR1 antag: -21; TAAR1 ag: 0

Results for CCOc1ccccc1CN1[C@@H](c2ccc(OC)cc2)CC(C(=O)OC)(C(=O)OC)[C@H]1c1ccccc1 ?
TAAR1 antag: -8; TAAR1 ag: 3

How did O=C(NCN1CCOCC1)c1cnccn1 do in these assays?
CRFBP-R2 block: 14; ANO1 block: inactive; CRFR2-BP ag: 1; ANO1 activ: inactive; TAAR1 antag: -9; TAAR1 ag: 1

Results for CN(C(=O)c1ccc(NC(=O)Cc2cccc([N+](=O)[O-])c2)cc1)C1CC1 ?
CRFBP-R2 block: 3; CRFR2-BP ag: -2; ANO1 activ: inactive; TAAR1 antag: -5; TAAR1 ag: 3

What do the screens show for `COc1ccc(C(=O)Nc2cccc(-c3ccc4nncn4n3)c2)cc1OC`?
CRFBP-R2 block: 6; ANO1 block: inactive; CRFR2-BP ag: -1; ANO1 activ: -6.9*; TAAR1 antag: -10; TAAR1 ag: 3

Results for CCN(CC)C(=O)[C@H]1C[C@H](CC(=O)NC/C=C(\C)CCC=C(C)C)C(=O)N2CCc3c([nH]c4cc(CCC(=O)N(C)C)ccc34)[C@]12C ?
CRFBP-R2 block: 67*; CRFR2-BP ag: 0

Results for COCCN(CCOC)C(=O)c1ccc(CSc2nc3ccccc3s2)cc1 ?
CRFBP-R2 block: 9; ANO1 block: 25*; CRFR2-BP ag: 0; ANO1 activ: inactive; TAAR1 antag: -8; TAAR1 ag: 1

What do the screens show for `CC(C)C[C@H]1CN(CCCC[C@@H]2CNC(=O)C(=O)N2CCc2ccccc2)C(=O)C(=O)N1Cc1ccccc1`?
TAAR1 antag: -1; TAAR1 ag: 2

What do the screens show for `O=C(O)c1ccccc1/C=N/NC(=S)NCc1ccccc1`?
CRFBP-R2 block: 11; ANO1 block: inactive; CRFR2-BP ag: -1; ANO1 activ: -12*; TAAR1 antag: -15; TAAR1 ag: 1

How did COC(=O)C1=C(N)OC2=C(C(=O)CC(C)(C)C2)C1c1cc2c(cc1Cl)OCO2 (configuration not stated) do in these assays?
CRFBP-R2 block: 9; ANO1 block: inactive; CRFR2-BP ag: 1; ANO1 activ: inactive; TAAR1 antag: -8; TAAR1 ag: 6

How did CC(C)CN(CC(C)C)C(=S)NC1CCCCC1 do in these assays?
CRFBP-R2 block: 55*; ANO1 block: inactive; CRFR2-BP ag: -2; ANO1 activ: inactive; TAAR1 antag: -3; TAAR1 ag: 1

Results for O=C1c2cccc3c([N+](=O)[O-])ccc(c23)C(=O)N1O ?
CRFBP-R2 block: -6; ANO1 block: inactive; CRFR2-BP ag: 11; ANO1 activ: inactive; TAAR1 antag: -40; TAAR1 ag: -2

How did N#C/C(=N\Nc1cccc([N+](=O)[O-])c1)C(=O)c1ccc(Br)cc1 do in these assays?
CRFBP-R2 block: 52*; ANO1 block: 25*; CRFR2-BP ag: 22; ANO1 activ: inactive; TAAR1 antag: 33; TAAR1 ag: 3

What do the screens show for `Cc1ccc(NC(=O)NC(=S)NC(=O)c2ccccc2)cc1`?
CRFBP-R2 block: -37; ANO1 block: inactive; CRFR2-BP ag: 1; ANO1 activ: inactive; TAAR1 antag: -5; TAAR1 ag: 2

Results for COc1ccccc1OCCOCCOc1c(C)cc(C)cc1Br ?
CRFBP-R2 block: 44; ANO1 block: inactive; CRFR2-BP ag: 2; ANO1 activ: inactive; TAAR1 antag: 19; TAAR1 ag: 3

What do the screens show for `CCCC(=O)N1CCN(c2ccc(NC(=O)c3cc4ccccc4o3)cc2Cl)CC1`?
CRFBP-R2 block: 0; ANO1 block: 100*; CRFR2-BP ag: 0; ANO1 activ: inactive; TAAR1 antag: 84*; TAAR1 ag: 18

What do the screens show for `Cc1ccccc1/C=N/NC(=O)Cn1cnc([N+](=O)[O-])n1`?
CRFBP-R2 block: 20; ANO1 block: inactive; CRFR2-BP ag: 0; ANO1 activ: inactive; TAAR1 antag: -7; TAAR1 ag: 1

How did CC(C)(C)OC(=O)N1CCCN(C(c2ccnc3ccccc23)c2nnnn2-c2ccc3c(c2)OCCO3)CC1 (configuration not stated) do in these assays?
TAAR1 antag: -17; TAAR1 ag: 10

Results for N#Cc1ccc(Oc2cnccn2)cc1 ?
CRFBP-R2 block: -4; ANO1 block: inactive; CRFR2-BP ag: -1; ANO1 activ: inactive; TAAR1 antag: 1; TAAR1 ag: -1

Results for CCOc1cccc(C(=O)Nc2ccccc2C(=O)N2CCN(C)CC2)c1 ?
CRFBP-R2 block: -2; ANO1 block: inactive; CRFR2-BP ag: 3; ANO1 activ: inactive; TAAR1 antag: -31; TAAR1 ag: 1

What do the screens show for `Cc1cc(Nc2ccccc2)nc(N2CCOCC2)n1`?
CRFBP-R2 block: 5; ANO1 block: inactive; CRFR2-BP ag: -1; ANO1 activ: inactive; TAAR1 antag: -17; TAAR1 ag: 41*

Results for O=C(CN1CCOCC1)Nc1ncc(Cc2cccc3ccccc23)s1 ?
CRFBP-R2 block: -37; ANO1 block: 25*; CRFR2-BP ag: -2; ANO1 activ: inactive; TAAR1 antag: -20; TAAR1 ag: 28

What do the screens show for `Cc1ccc(S(=O)(=O)NCCC(=O)OCc2ccc([N+](=O)[O-])cc2)cc1C`?
CRFBP-R2 block: 21; ANO1 block: inactive; CRFR2-BP ag: 0; ANO1 activ: inactive; TAAR1 antag: 50*; TAAR1 ag: 1
